Laboratory results taken from ChEMBL document CHEMBL1938394, “Time-dependent slowly-reversible inhibition of monoamine oxidase A by N-substituted 1,2,3,6-tetrahydropyridines” (Bioorg Med Chem, 2011).

Assays:
[1] = molecular target: T1, Amine oxidase [flavin-containing] A (Homo sapiens, UniProt P21397); assay: Inhibition of human recombinant MAOA expressed in insect cells using kynuramine substrate after 60 mins
T1 sequence (P21397 whole entry): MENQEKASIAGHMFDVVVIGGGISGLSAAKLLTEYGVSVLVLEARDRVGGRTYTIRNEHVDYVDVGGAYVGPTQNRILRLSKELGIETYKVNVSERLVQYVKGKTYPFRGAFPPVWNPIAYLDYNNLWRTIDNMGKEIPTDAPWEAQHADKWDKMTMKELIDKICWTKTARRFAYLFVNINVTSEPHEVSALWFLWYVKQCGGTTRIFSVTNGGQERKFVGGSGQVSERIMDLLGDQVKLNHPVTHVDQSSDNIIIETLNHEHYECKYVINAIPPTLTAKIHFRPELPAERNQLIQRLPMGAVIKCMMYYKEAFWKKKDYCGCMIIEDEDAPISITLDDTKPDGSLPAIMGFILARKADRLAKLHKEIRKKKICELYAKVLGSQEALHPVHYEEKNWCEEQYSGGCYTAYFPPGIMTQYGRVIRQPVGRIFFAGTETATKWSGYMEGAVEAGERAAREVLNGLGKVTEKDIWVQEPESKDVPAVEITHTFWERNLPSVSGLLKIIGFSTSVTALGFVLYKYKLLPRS

[2] = molecular target: T2, Amine oxidase [flavin-containing] B (Homo sapiens, UniProt P27338); assay: Inhibition of human recombinant MAOB expressed in insect cells using benzylamine hydrochloride as substrate after 30 mins
T2 sequence (P27338 whole entry): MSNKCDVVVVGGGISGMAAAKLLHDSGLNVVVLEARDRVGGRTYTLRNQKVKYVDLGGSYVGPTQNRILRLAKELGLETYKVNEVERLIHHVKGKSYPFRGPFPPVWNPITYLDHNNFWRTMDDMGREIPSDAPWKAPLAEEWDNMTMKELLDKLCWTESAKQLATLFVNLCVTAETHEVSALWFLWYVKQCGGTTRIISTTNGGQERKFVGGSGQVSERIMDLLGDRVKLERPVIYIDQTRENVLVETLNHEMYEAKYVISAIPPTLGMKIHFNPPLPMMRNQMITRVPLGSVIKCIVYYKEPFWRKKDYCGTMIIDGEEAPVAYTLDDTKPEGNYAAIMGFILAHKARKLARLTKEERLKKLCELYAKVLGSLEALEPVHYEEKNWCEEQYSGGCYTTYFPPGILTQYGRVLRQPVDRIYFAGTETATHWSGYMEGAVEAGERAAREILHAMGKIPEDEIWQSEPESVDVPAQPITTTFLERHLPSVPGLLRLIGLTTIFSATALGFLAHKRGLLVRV
In short: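 Human recombinant MAO-B (0.01 mg/mL) in 0.1 M isotonic phosphate buffer pH 7.4, inhibitor 0–7000 µM, benzylamine 1000 µM final, 30 min at 37 °C. Stopped with perchloric acid; benzaldehyde measured by reverse-phase HPLC with UV 254 nm. IC50 from sigmoidal log dose–response fit; triplicate, mean ± SD.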

Homo sapiens = organism: Homo sapiens; assay: Selectivity index, ratio of IC50 for human recombinant MAOB to IC50 for human recombinant MAOA
In short: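 MAO-A (0.005 mg/mL; 150 μM kynuramine, 60 min, 37 °C, […]) and MAO-B (0.01 mg/mL; 1000 μM benzylamine, 30 min, 37 °C, perchloric acid stop, benzaldehyde by HPLC-UV at 254 nm) in isotonic 0.1 M phosphate pH 7.4. Inhibitor 0–7000 μM. IC50s from sigmoidal log curves in triplicate. SI = MAO-B IC50 / MAO-A IC50.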

[3] = molecular target: T1, Amine oxidase [flavin-containing] A; assay: Inhibition of human recombinant MAOA expressed in insect cells assessed as oxidation of kynuramine substrate measured after additional substrate added after 90 mins incubation; conditions: 1.5 h
[4] = molecular target: T1, Amine oxidase [flavin-containing] A; assay: Noncompetitive inhibition of human recombinant MAO-A assessed as dissociation constant for enzyme-inhibitor complex by Lineweaver-Burk plot analysis
[5] = molecular target: T1, Amine oxidase [flavin-containing] A; assay: Inhibition of human recombinant MAOA expressed in insect cells assessed as oxidation of kynuramine substrate at 5 uM up to 90 mins; conditions: 1.5 h
In short: (§1)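 Time course of kynuramine oxidation by recombinant human MAO-A at 37 °C in isotonic 0.1 M phosphate pH 7.4 with or without inhibitor. A second portion of substrate (150 μM kynuramine) was added at 90 min and fresh enzyme at 120 min, with product formation followed throughout.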

[6] = molecular target: T1, Amine oxidase [flavin-containing] A; assay: Time dependent inhibition of human recombinant MAOA expressed in insect cells using kynuramine as substrate at 5 uM preincubated up to 40 mins before kynuramine substrate addition
In short: (§2)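 Recombinant human MAO-A preincubated at 37 °C with inhibitor (2–5 μM) or buffer control for 0, 10, 20, 30 or 40 min before kynuramine (150 μM) was added. Activity read after 30 min as % of control, n = 3. Kitz–Wilson slope replot: Ki from reciprocal of x-intercept, kinact from reciprocal of y-intercept.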

[7] = molecular target: T1, Amine oxidase [flavin-containing] A; assay: Inhibition of human recombinant MAOA expressed in insect cells using kynuramine as substrate by Kitz-Wilson plot analysis; in short: as §2
[8] = molecular target: T3, MAO-A (amine oxidase [flavin-containing] A) (Homo sapiens, UniProt P21397); assay: Irreversible inhibition of human recombinant MAOA expressed in insect cells using kynuramine as substrate by Kitz-Wilson plot analysis; conditions: probe kynuramine; in short: as §2
T3 sequence (P21397 whole entry): T1 sequence (P21397 whole entry)

[9] = molecular target: T1, Amine oxidase [flavin-containing] A; assay: Inhibition of human recombinant MAOA expressed in insect cells assessed as formation of 4-hydroxyquinoline at 5 uM preincubated for 1 hr before kynuramine substrate measured after 12 hrs of dialysis
In short: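 MAO-A (0.005 mg/mL) in 0.1 M sodium phosphate pH 7.4 made isotonic with NaCl, preincubated 1 h at 37 °C without substrate with inhibitor (final volume 1 mL), then dialyzed overnight at 0 °C against 250 mL buffer. Activity in dialysate read as product formation at 310 nm with 150 μM kynuramine over 60 min at 37 °C. 4-Hydroxyquinoline quantified by calibration curve. Means ± SD, n = 3.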

[10] = molecular target: T1, Amine oxidase [flavin-containing] A; assay: Inhibition of human recombinant MAOA expressed in insect cells assessed as formation of 4-hydroxyquinoline at 5 uM preincubated for 1 hr before kynuramine substrate measured after 1 hr in presence of sodium borohydride
In short: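 MAO-A (0.005 mg/mL) preincubated 60 min at 37 °C with inhibitor in isotonic 0.1 M phosphate pH 7.4. NaBH4 (5 μL of 300 mM stock in water) then added and the mix held 15 min at 0 °C. It was dialyzed overnight at 0 °C, then read at 310 nm with 150 μM kynuramine over 60 min at 37 °C. Controls without inhibitor also got borohydride. n = 3.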

[11] = molecular target: T1, Amine oxidase [flavin-containing] A; assay: Inhibition of human recombinant MAOA expressed in insect cells assessed as oxidation of kynuramine substrate at 5 uM measured after additional substrate added after 90 mins incubation; conditions: 1.5 h; in short: as §1
[12] = molecular target: T1, Amine oxidase [flavin-containing] A; assay: Noncompetitive inhibition of human recombinant MAO-A assessed as dissociation constant for enzyme-inhibitor-substrate complex by Lineweaver-Burk plot analysis
[13] = molecular target: T1, Amine oxidase [flavin-containing] A; assay: Inhibition of human recombinant MAOA expressed in insect cells assessed as oxidation of kynuramine substrate at 5 uM measured after additional enzyme added after 120 mins incubation; conditions: 2 h; in short: as §1
[14] = molecular target: T1, Amine oxidase [flavin-containing] A; assay: Mixed noncompetitive inhibition of human recombinant MAO-A assessed as dissociation constant for enzyme-inhibitor complex by Lineweaver-Burk plot analysis
In short: (§3)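 Human recombinant MAO-A (0.005 mg/mL) in 0.1 M sodium phosphate pH 7.4 made isotonic with NaCl, 37 °C, 30 min. Initial oxidation rates at four kynuramine levels (50–150 µM) without or with four inhibitor concentrations (range per compound, 5–1000 µM). Ki from Lineweaver–Burk plots and replots by linear regression; triplicate.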

[15] = molecular target: T1, Amine oxidase [flavin-containing] A; assay: Inhibition of human recombinant MAOA expressed in insect cells assessed as oxidation of kynuramine substrate at 6 mM measured after additional substrate added after 90 mins incubation; conditions: 1.5 h
In short: (§4)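 Recombinant human MAO-A incubated with kynuramine, with or without inhibitor. Product formation followed over time. A second equivalent of substrate (150 µM kynuramine) added at 90 min and fresh enzyme added at 120 min.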

[16] = molecular target: T1, Amine oxidase [flavin-containing] A; assay: Mixed noncompetitive inhibition of human recombinant MAO-A assessed as dissociation constant for enzyme-inhibitor-substrate complex by Lineweaver-Burk plot analysis; in short: as §3
[17] = molecular target: T1, Amine oxidase [flavin-containing] A; assay: Inhibition of human recombinant MAOA expressed in insect cells assessed as oxidation of kynuramine substrate at 6 mM measured after additional enzyme added after 120 mins incubation; conditions: 2 h, 6000 µM; in short: as §4
[18] = molecular target: T1, Amine oxidase [flavin-containing] A; assay: Competitive inhibition of human recombinant MAO-A assessed as dissociation constant for enzyme-inhibitor complex by Lineweaver-Burk plot analysis; in short: as §3
[19] = molecular target: T1, Amine oxidase [flavin-containing] A; assay: Inhibition of human recombinant MAOA expressed in insect cells assessed as oxidation of kynuramine substrate at 2 mM measured after additional substrate added after 90 mins incubation; conditions: 1.5 h; in short: as §4
[20] = molecular target: T1, Amine oxidase [flavin-containing] A; assay: Competitive inhibition of human recombinant MAO-A assessed as dissociation constant for enzyme-inhibitor-substrate complex by Lineweaver-Burk plot analysis; in short: as §3
[21] = molecular target: T1, Amine oxidase [flavin-containing] A; assay: Inhibition of human recombinant MAOA expressed in insect cells assessed as oxidation of kynuramine substrate at 2 mM measured after additional enzyme added after 120 mins incubation; conditions: 2 h, 2000 µM; in short: as §4

SMILES	IC50 [1]	IC50 [2]	Ratio IC50 (Homo sapiens)	inhibition (INH) [3]	also measured
Fc1ccc(CCN2CC=CCC2)cc1	27.3 µM	5270 µM	193	Not Active	–
Clc1ccc(OCCCN2CC=CCC2)c(Cl)c1	2.6 µM	66.4 µM	25.4	–	Ki [4]: 2.2 µM; inhibition (INH) [5]: Active; TDI [6]: Active; Ki [7]: 7.4 µM; kinact [8]: 0.002 s⁻¹; inhibition (INH) [9]: Active; inhibition (INH) [10]: Active; inhibition (INH) [11]: Active; Ki [12]: 0.9 µM; inhibition (INH) [13]: Active
COc1ccc(CCN2CC=CCC2)cc1	12 µM	96.1 µM	8	Not Active	–
CC1=CCN(CCc2ccccc2)CC1	623 µM	1250 µM	2	–	Ki [14]: 408 µM; inhibition (INH) [15]: Active; Ki [16]: 2590 µM; inhibition (INH) [17]: Active
Clc1ccc(CCN2CC=CCC2)c(Cl)c1	6.1 µM	67.2 µM	11.1	Not Active	–
c1ccc(CCN2CCCCC2)cc1 [1-PHENETHYLPIPERIDINE]	757 µM	762 µM	1	–	Ki [18]: 121 µM; inhibition (INH) [19]: Active; Ki [20]: 3680 µM; inhibition (INH) [21]: Active
